T cruzi repl: T. cruzi replication inhibition | AID 1885 | 300,000 tested, 1.4% active | T. cruzi beta-gal in NIH3T3, luminescence, 90 h | inhibition, % (concentration not given with the values);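 active means mean inhibition across valid replicates above about 55%, limit read from the data; inconclusive means mean below that limit but half or more replicates reach it; inactive means mean below it, under half of replicates reach it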;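 further: signal also drops with host cell toxicity which is not excluded here; higher percent means less beta-gal luminescence so fewer parasites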
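Material: NIH/3T3 host cells with β-galactosidase reporter T. cruzi; Input: 5,000 host fibroblasts per well; Medium: DMEM, 2% fetal bovine serum; Compound: 50 nL DMSO compound solution per well; Schedule: 3 h host attachment, then at least 90 h co-culture; Detection: luminescent β-galactosidase signal after 60 min lysis.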
Calb FLC: C. albicans growth modulation with fluconazole; C. albicans CaCi-2 + fluconazole, Alamar Blue growth, 48 h; growth inhibition, % (test concentration not listed); 300,000 tested, 0.57% active; AID 1979;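 active means growth inhibition above about 58% in most replicates, limit read from the data, passing the limit was not always enough; inconclusive means exactly half the replicates above a set limit; inactive means most replicates below a set limit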;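 further: all wells also contain fluconazole at 8 µg/ml as a sub-toxic cotreatment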
Mdm2-MdmX inh: inhibitors of human Mdm2/MdmX interaction. inhibition, % at 8 µM. SaOS-2 split-luciferase Mdm2/MdmX complementation, luminescence. O15151+Q00987. 330,000 tested, 3% active;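 active means inhibition of at least 50% at 8 µM in the primary screen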
Target sequence (O15151 whole entry, looked up): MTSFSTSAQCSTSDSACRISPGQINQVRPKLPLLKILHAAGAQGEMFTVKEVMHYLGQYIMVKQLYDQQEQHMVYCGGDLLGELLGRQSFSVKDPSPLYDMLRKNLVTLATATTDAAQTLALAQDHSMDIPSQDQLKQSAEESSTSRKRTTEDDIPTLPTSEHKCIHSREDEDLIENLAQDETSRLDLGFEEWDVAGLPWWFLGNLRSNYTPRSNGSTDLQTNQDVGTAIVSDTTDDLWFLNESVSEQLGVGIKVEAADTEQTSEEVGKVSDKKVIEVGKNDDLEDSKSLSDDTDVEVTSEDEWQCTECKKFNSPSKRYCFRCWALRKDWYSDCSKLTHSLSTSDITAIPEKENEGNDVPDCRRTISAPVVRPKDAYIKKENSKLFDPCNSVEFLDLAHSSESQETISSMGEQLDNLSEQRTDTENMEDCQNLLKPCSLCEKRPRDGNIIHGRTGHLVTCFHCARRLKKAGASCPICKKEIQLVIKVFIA
Target sequence (Q00987 whole entry, looked up): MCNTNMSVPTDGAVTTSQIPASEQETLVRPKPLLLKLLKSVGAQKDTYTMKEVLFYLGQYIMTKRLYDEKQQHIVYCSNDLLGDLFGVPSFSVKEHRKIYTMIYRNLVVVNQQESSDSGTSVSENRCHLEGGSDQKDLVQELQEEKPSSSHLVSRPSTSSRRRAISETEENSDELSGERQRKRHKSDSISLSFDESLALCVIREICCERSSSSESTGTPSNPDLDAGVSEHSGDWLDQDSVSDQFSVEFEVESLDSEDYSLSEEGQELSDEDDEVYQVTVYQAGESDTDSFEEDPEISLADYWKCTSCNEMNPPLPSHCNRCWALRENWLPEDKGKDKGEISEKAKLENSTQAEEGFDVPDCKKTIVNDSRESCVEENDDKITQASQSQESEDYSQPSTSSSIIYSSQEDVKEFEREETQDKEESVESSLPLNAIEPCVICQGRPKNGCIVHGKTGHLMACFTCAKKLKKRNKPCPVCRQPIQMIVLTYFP
CSC inhib: cancer stem cell inhibition; cancer stem cell-like cells viability, luminescence; inhibition, % at 7.5 µM; 300,000 tested, 1.1% active; AID 2717; in the data active means inhibition above about 75%; inconclusive means no clear call, values can overlap the other calls; tested in HMLE shEcad cells
Beta apoptosis: beta cell apoptosis inhibition | INS-1E cytokine-induced death, ATP luminescence, 48 h; percent of positive-control rescue, neutral wells zero | 300,000 tested, 0.8% active | protection from apoptosis, % (test concentration not listed);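 active means Every replicate reaches about 75%, or at least half do and their mean reaches it too, limit read from the data; inconclusive means At least half of replicates reach the limit but their mean does not; inactive means Under half of replicates reach the limit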;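 further: higher means more ATP so stronger rescue from cytokine killing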
NALP3 yeast inh: inhibitors of NALP3 inflammasome in yeast; Yeast reconstituted NLRP3/ASC/caspase-1, beta-gal luminescence, 24 h; inhibition, % at 10 µM; 330,000 tested, 0.39% active;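 active means inhibition of 50% or more; inactive means inhibition below 50%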
Mdm2-MdmX conf: human Mdm2/MdmX binding inhibition, confirmed. AID 489028. luminescent assay. shares compounds with Mdm2-MdmX inh. 10,000 tested, 55% active. inhibition, % at 8 µM; in the data active means inhibition above about 40%
Full FLuc ctr: inhibits full-length luciferase, flagging false Mdm2/MdmX hits; inhibition, % at 8 µM; AID 504607; shares compounds with Mdm2-MdmX inh; 6,200 tested, 77% active; SaOS-2 full-length luciferase counterscreen, luminescence;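 active means mean inhibition at 8 µM reaching about 37%, which flags the compound as non-specific, limit read from the data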;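 further: p53-null SaOS-2 cells with luciferase driven by a doxycycline-inducible promoter; compound on cells about two nights before reading with doxycycline added after day one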
Of the large screens only hits and unclear results are named; the others gave an inactive call (follow-up assays come after a bar, where shown). Hits are enriched below; roughly 5.3% of the tested compounds scored in any of these assays.

C=CCn1c2ccccc2c2nnc(SCCN3CCCCC3)nc21	none
CC1(C)CC2CC(C)(CN2CC(=O)C(C#N)c2ccccc2)C1 (centres undefined)	none (no result: CSC inhib, Beta apoptosis)
CCOC(=O)CSc1nnc(CNC(=O)c2ccc(OC)cc2)n1Cc1ccccc1	none (no result: T cruzi repl, Calb FLC)
COc1ccc(OC)c(C2CC(=O)c3c([nH]c(C(=O)OC(C)C)c3C)C2)c1 (centres undefined)	Mdm2-MdmX inh 51.8 | Mdm2-MdmX conf 44.2 | Full FLuc ctr 83.2
Cc1ccccc1NC(=O)c1nc(S(C)(=O)=O)ncc1Cl	none
CC(=O)c1ccc(N2CCN(C(=O)c3noc4c3CSc3ccccc3-4)CC2)cc1	Mdm2-MdmX inh 51 | Mdm2-MdmX conf inactive
Cc1ccc(-c2oc3ccccc3c(=O)c2OCC(=O)O)cc1	none
CCc1nc(N=Nc2c(O)[nH]c3ccccc23)c2c3c(sc2n1)CCC3	Mdm2-MdmX inh 87.5 | Mdm2-MdmX conf inactive
OC(COCC(F)(F)C(F)(F)C(F)(F)C(F)F)Cn1c2ccc(Cl)cc2c2cc(Cl)ccc21 (centres undefined)	Mdm2-MdmX inh 95, CSC inhib 116 (no result: Beta apoptosis) | Mdm2-MdmX conf inactive
O=S1(=O)C=C(Sc2nnc(-c3ccccc3)o2)c2ccccc21	T cruzi repl 63, Mdm2-MdmX inh 80, CSC inhib 108, Beta apoptosis 105 | Mdm2-MdmX conf 100 | Full FLuc ctr 50
O=C(NC(=S)NNC(=O)c1ccccc1O)c1cccc([N+](=O)[O-])c1	none
Fc1ccc(C2=Nn3c(nnc3-c3n[nH]c4c3CCC4)SC2)cc1	Mdm2-MdmX inh 76 | Mdm2-MdmX conf 44 | Full FLuc ctr 82
O=S(=O)(/C=C/c1ccccc1)N1CCN(Cc2ccc3c(c2)OCO3)CC1	none
CCCc1cc(-c2[nH]ncc2-c2ccc(C(=O)OCC)o2)c(O)cc1O	Mdm2-MdmX inh 56 | Mdm2-MdmX conf inactive
O=S(=O)(Nc1ncnc2scc(-c3ccc(F)cc3)c12)c1cc(F)ccc1F	none
Cc1nnc(NC(=O)c2ccc(Br)cc2)s1	none
Cc1cccc(C(=O)OCc2cncs2)c1	none
Cc1ccc(-c2nc(NC(=O)c3nn(C)cc3[N+](=O)[O-])sc2C)cc1C	T cruzi repl 64, Mdm2-MdmX inh 81, Beta apoptosis 107 (no result: CSC inhib) | Mdm2-MdmX conf 100 | Full FLuc ctr 51
CN(C)c1ccc(N=Nc2ccc(S(N)(=O)=O)cc2)cc1	none
Cc1cc2oc(=O)cc(CN3CCN(S(=O)(=O)c4ccc5c(c4)OCCO5)CC3)c2cc1C	none
C=CCn1c(N)cc(=O)nc1SCC(=O)NC(C)c1ccccc1 (centres undefined)	none
Cc1nc(SCC(=O)c2cc3ccccc3oc2=O)c(C#N)c(-c2ccccc2)c1C(=O)Nc1ccccc1	none
COc1ccc2cc3c(N)nn(C(=O)c4ccc(F)cc4)c3nc2c1	Mdm2-MdmX inh 82.3 | Mdm2-MdmX conf 89.0 | Full FLuc ctr 46.6
COc1cccc(CN2CCCC(C(=O)c3ccc4c(c3)OCO4)C2)c1OC (centres undefined)	none
CC(C)C(OC(=O)CCC(=O)Nc1nccs1)C(=O)NC1CCCCC1 (centres undefined)	none
CCN(CC)C(=O)C12C(=O)Oc3ccccc3C1C2(C)C(=O)c1ccc(F)cc1 (centres undefined)	none (no result: T cruzi repl)
Oc1cccc(Nc2nc(N3CCOCC3)nc(N3CCOCC3)n2)c1	Mdm2-MdmX inh 56 | Mdm2-MdmX conf 43 | Full FLuc ctr 74
COc1cc2[nH]c3c(Cl)ncnc3c2cc1OC	none
Cc1ccc2cc(CN(CC3CCCO3)C(=O)Nc3ccccc3F)c3nnnn3c2c1 (centres undefined)	none
CCCOCCOC(=O)c1[nH]c2c(c1C)C(=O)CC(c1cc(OC)ccc1OC)C2 (centres undefined)	Mdm2-MdmX inh 59.4 | Mdm2-MdmX conf 52.1 | Full FLuc ctr 83.2
COc1ccc(S(=O)(=O)Oc2ccccc2C(N)=O)cc1	none (no result: T cruzi repl, Calb FLC, CSC inhib, Beta apoptosis)
O=C(N/N=C/c1cccc(Cl)c1)c1c(O)c2c([nH]c1=O)CCCC2	Mdm2-MdmX inh 69 | Mdm2-MdmX conf inactive
COc1ccc(-c2c[n+](CC(=O)c3cccs3)c3n2CCC3)cc1	none (no result: Beta apoptosis)
Cc1cccn2c(=O)c3cc(C(=O)NC4CCCCC4)c(=N)n(Cc4ccccc4)c3nc12	T cruzi repl 58.2, Mdm2-MdmX inh 93.5 | Mdm2-MdmX conf inactive
O=C(CCCOc1cccc(Br)c1)NC1CCC(O)CC1 (centres undefined)	none
Cc1csc(SC(C)C(=O)NCC2CCCO2)n1 (centres undefined)	none
Cc1ccc(Cn2c(SCC(=O)NCC3CCCO3)nc3c(sc4ccccc43)c2=O)cc1 (centres undefined)	none
O=C(Nc1ccccc1Br)C1CC(=O)N(c2ccc3c4c(cccc24)CC3)C1 (centres undefined)	Mdm2-MdmX inh 50.4 | Mdm2-MdmX conf 57.1 | Full FLuc ctr 65.3
CCCCCn1c(=O)[nH]c2cc(C(=O)NCCN3CCOCC3)ccc2c1=O	none (no result: T cruzi repl, Calb FLC)
COc1cccc(N2CCN(c3ncnc4c3[nH]c3ccccc34)CC2C)c1 (centres undefined)	T cruzi repl inconclusive, Mdm2-MdmX inh 100 | Mdm2-MdmX conf 98 | Full FLuc ctr inactive
O=C(/C(=C/c1ccc(Cl)cc1)c1nc2ccccc2[nH]1)c1ccccc1	T cruzi repl 68, Mdm2-MdmX inh 100, Beta apoptosis 104 | Mdm2-MdmX conf 99 | Full FLuc ctr 51
Brc1ccc2c(c1)C(c1ccc(N3CCOCC3)cc1)=NNC(c1cccs1)=N2	Mdm2-MdmX inh 59 | Mdm2-MdmX conf inactive
CC(C)=CCC12Oc3cc(O)ccc3C1(O)Oc1cc(O)c([C@H]3C=C(C)CC(c4ccc(O)cc4O)[C@H]3C(=O)c3ccc(O)cc3O)c(O)c1C2=O (some centres undefined)	Mdm2-MdmX inh 68 | Mdm2-MdmX conf inactive
CN(C)S(=O)(=O)c1cccc(NC(=O)COC(=O)c2ccc3ccccc3n2)c1	none (no result: T cruzi repl, Calb FLC)
CCCc1nnc(NC(=O)c2nc(S(=O)(=O)Cc3cccc(C)c3)ncc2Cl)s1	Mdm2-MdmX inh 90, CSC inhib 108 | Mdm2-MdmX conf inactive | Full FLuc ctr inactive
CC(NCCCOc1cccc2ccccc12)c1ccccc1 (centres undefined)	Mdm2-MdmX inh 58.1 (no result: CSC inhib, Beta apoptosis) | Mdm2-MdmX conf inactive
Cc1ccc(-c2cc(C(=O)Nc3cccnc3)c3ccccc3n2)s1	none
COc1ccc(CCNC(=O)CNS(=O)(=O)c2ccc(Cl)cc2)cc1	none (no result: T cruzi repl, Beta apoptosis)
COc1ccc(CN(C(=O)CSc2nnc(-c3ccccc3C)o2)c2ccc(F)cc2)cc1	none
COc1ccc(C(C)=O)cc1CSc1ccc2c(c1)OCCO2	none
O=C(Cn1nnc(-c2ccccc2NC(=O)c2ccco2)n1)Nc1ccccc1	Mdm2-MdmX inh 75.8 (no result: CSC inhib) | Mdm2-MdmX conf 41.1 | Full FLuc ctr 64.1
CCCCCCCCn1ccc(=N)cc1	Mdm2-MdmX inh 54.6, Beta apoptosis 130.2 | Mdm2-MdmX conf 61.1 | Full FLuc ctr 47.7
O=C(O)c1cccc(Nc2nc3ccccc3nc2NS(=O)(=O)c2ccc(F)cc2)c1	none (no result: T cruzi repl, Calb FLC)
COc1ccc2[nH]c3c(N4CC(C)OC(C)C4)ncnc3c2c1 (centres undefined)	none
COc1cccc(Cn2nnc3c(=O)[nH]c(C4CCCN(C(=O)c5ccccc5Cl)C4)nc32)c1 (centres undefined)	none

Bioassay records: PubChem, several laboratories
